Source: ChEMBL document CHEMBL1138476 (J Med Chem, 2009)
Calls of active or inactive are those of the source. No cut-off for these calls is given here.

Assays:
Canis familiaris [1] = experiment: Effect on respiratory function in spontaneously breathing mongrel dog assessed as change in airway resistance at 5 mg/kg after intravenous infusion for 60 mins (RVb= 17.3+/-15.1 %); type: functional, Canis lupus familiaris
Canis familiaris [2] = experiment: Effect on respiratory function in spontaneously breathing mongrel dog assessed as change in heart rate at 5 mg/kg after intravenous infusion for 60 mins (RVb= -0.9+/-5.8 %); type: functional, Canis lupus familiaris
Rattus norvegicus [3] = experiment: Toxicity in rat assessed as time spent on rotarod at 30 mg/kg, po after 1 hr by rotarod test; type: organism-based; parameters: dose 30 mg/kg, route oral; details: in vivo
How it was run: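 Rats, n = 8 per dose, dosed po in 0.25% Methocel 1 h before testing, at 0, 1.0, 3.0, 10, 30 and 100 mg/kg. Read-out is time on rotorod (s), mean ± SEM, compared with the vehicle (zero-dose) group.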

Rattus norvegicus [4] = experiment: Effect on acute renal function in rat assessed as change in urine potassium level per 100 gm body weight at 30 mg/kg, po (RVb= 60.3+/-11.1 mg/dl); type: functional
Canis familiaris [5] = experiment: Effect on respiratory function in spontaneously breathing mongrel dog assessed as change in minute volume at 5 mg/kg after intravenous infusion for 60 mins (RVb= -13.4+/-10.7 %); type: functional, Canis lupus familiaris
Rattus norvegicus [6] = experiment: Toxicity in rat assessed as total distance traveled at 3 mg/kg, po after 1 hr by spontaneous locomotor test; type: organism-based; parameters: dose 3 mg/kg, route oral; details: in vivo
How it was run: (§1)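 Rat spontaneous locomotor activity test with oral dosing in 0.25% Methocel 1 h before testing, at doses up to 100 mg/kg. Values are mean ± SEM, with N rats per group, compared with the vehicle (zero-dose) group.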

[7] = AUC (0 to infinity) in chimpanzee at 0.5 mg/kg, iv; type: ADME, organism-based, Pan troglodytes; parameters: time infinity, dose 0.5 mg/kg, route intravenous; details: plasma
How it was run: (§2)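 Chimpanzee PK. Oral: 1 mg/kg in two alert animals, given as a 1 mg/mL suspension in 50–50 (v/v) 0.5% methylcellulose/Tang orange juice with 1% Tween-80. IV: 0.5 mg/kg in one animal in 10% DMAC, 70% propylene glycol and deionized water, infused over 10 min (0.2 mL/kg). EDTA blood was taken predose and at 2–96 h; iv sampling added 6, 15 and 30 min.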

[8] = Half life in Beagle dog at 1 mg/kg, po by cassette dosing; type: ADME, organism-based, Canis lupus familiaris; parameters: dose 1 mg/kg, route oral; details: in vivo
[9] = Cmax in Beagle dog at 1 mg/kg, po by cassette dosing; type: ADME, organism-based, Canis lupus familiaris; parameters: dose 1 mg/kg, route oral; details: in vivo
Rattus norvegicus [10] = experiment: Effect on acute renal function in rat assessed as change in urine chloride level per 100 gm body weight at 30 mg/kg, po (RVb= 95.3+/-11.6 mg/dl); type: functional
[11] = target: T1, Adenosine receptor A1 (Homo sapiens) (UniProt P30542); experiment: Inhibition of ligand binding in adenosine A1 receptor; parameters: scale not given: the % may be the effect or the level left
T1 sequence (whole entry): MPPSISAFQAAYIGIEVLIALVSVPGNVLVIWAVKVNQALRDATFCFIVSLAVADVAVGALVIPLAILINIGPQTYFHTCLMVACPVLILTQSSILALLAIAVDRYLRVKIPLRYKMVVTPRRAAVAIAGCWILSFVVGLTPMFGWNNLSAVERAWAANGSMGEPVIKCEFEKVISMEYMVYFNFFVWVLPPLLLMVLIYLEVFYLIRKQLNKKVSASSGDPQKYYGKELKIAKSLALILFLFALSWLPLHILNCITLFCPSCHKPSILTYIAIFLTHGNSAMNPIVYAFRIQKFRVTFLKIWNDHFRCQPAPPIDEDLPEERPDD
How it was run: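 Screened at 10^-7 and 10^-5 M for binding inhibition. Then run twice in a dose–response format on the cloned rat adenosine A1 receptor expressed in CHO cells to obtain Ki.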

Rattus norvegicus [12] = experiment: Effect on acute renal function in rat assessed as change in glucose level in urine per 100 gm body weight at 30 mg/kg, po (RVb= 9.9+/-1.9 mg/dl); type: functional
Rattus norvegicus [13] = experiment: Ex vivo receptor occupancy of CRF receptor in rat brain at 30 mg/kg, po by [125I]sauvagine binding and autoradiography relative to control; type: functional
How it was run: (§3)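 Rats were given 0.3, 1, 3, 10 or 30 mg/kg po in 0.25% Methocel 60 min before sacrifice. Brains were removed, sectioned and frozen at −80 °C. Ex vivo CRF receptor binding gave occupancy relative to vehicle-treated rats, reported as mean ± SEM.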

[14] = Cmax in rat at 5 mg/kg, po; type: ADME, organism-based; parameters: dose 5 mg/kg, route oral; details: in vivo
How it was run: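 Rats (n = 3) received 1 mg/kg iv in 10% DMAC, 70% propylene glycol and deionized water, or 5 mg/kg orally in 0.5% methylcellulose.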

Canis familiaris [15] = experiment: Effect on respiratory function in spontaneously breathing mongrel dog assessed as change in mean arterial pressure at 5 mg/kg after intravenous infusion for 60 mins (RVb= 5.1+/-3.5 %); type: functional, Canis lupus familiaris, Artery
[16] = Clearance in chimpanzee at 0.5 mg/kg, iv; type: ADME, organism-based, Pan troglodytes; parameters: dose 0.5 mg/kg, route intravenous; details: in vivo; how it was run: as §2
Rattus norvegicus [17] = experiment: Ex vivo receptor occupancy of CRF receptor in rat brain at 3 mg/kg, po by [125I]sauvagine binding and autoradiography relative to control; type: functional; how it was run: as §3
[18] = Oral bioavailability in chimpanzee at 1 mg/kg; type: ADME, organism-based, Pan troglodytes; details: in vivo
How it was run: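 Two alert chimpanzees were given 1 mg/kg po as a 1 mg/mL suspension in 50:50 (v/v) 0.5% methylcellulose and Tang orange juice containing 1% Tween-80. EDTA blood was taken predose and at 2–96 h. Bioavailability was calculated against a 0.5 mg/kg iv dose given to one animal.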

Rattus norvegicus [19] = experiment: Anxiolytic activity in rat assessed as increase in time spent on open arm at 18 mg/kg, po by elevated plus-maze test; type: functional, organism-based; parameters: dose 18 mg/kg
How it was run: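 Rat elevated plus maze: percent of test time spent in the open arms. Oral dosing in 0.25% Methocel 60 min before testing; n = 12 per dose, mean ± SEM. Analysed by ANOVA followed by Fisher's LSD comparisons against vehicle.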

Rattus norvegicus [20] = experiment: Effect on acute renal function in rat assessed as change in urine pH per 100 gm body weight at 30 mg/kg, po (RVb= 7.74+/-0.07 mg/dl); type: functional
Canis familiaris [21] = experiment: Effect on respiratory function in spontaneously breathing mongrel dog assessed as change in peak expiratory flow at 5 mg/kg after intravenous infusion for 30 mins (RVb= -3.3+/-6.4 %); type: functional, Canis lupus familiaris
Canis familiaris [22] = experiment: Effect on respiratory function in spontaneously breathing mongrel dog assessed as change in airway resistance at 5 mg/kg after intravenous infusion for 6 mins (RVb= 3.9+/-4.7 %); type: functional, Canis lupus familiaris
Canis familiaris [23] = experiment: Effect on respiratory function in spontaneously breathing mongrel dog assessed as change in pulmonary compliance at 5 mg/kg after intravenous infusion for 60 mins (RVb= -4.8+/-[…]); type: functional, Canis lupus familiaris
Rattus norvegicus [24] = experiment: Effect on acute renal function in rat assessed as change in urine urea level per 100 gm body weight at 30 mg/kg, po (RVb= 321+/-62 mg/dl); type: functional
Rattus norvegicus [25] = experiment: Toxicity in rat assessed as total distance traveled at 100 mg/kg, po after 1 hr by spontaneous locomotor test; type: organism-based; parameters: dose 100 mg/kg, route oral; details: in vivo; how it was run: as §1
[26] = Plasma concentration in dog at 0.3 mg/kg after intravenous infusion for 30 mins; type: ADME, organism-based, Canis lupus familiaris; parameters: dose 0.3 mg/kg, route intravenous
[27] = Lipophilicity log P of the compound; type: physicochemical; details: octanol/water
Rattus norvegicus [28] = experiment: Effect on acute renal function in rat assessed as change in urine volume per 100 gm body weight at 30 mg/kg, po (RVb= 1.7+/-0.2 ml/100g); type: functional

CC[C@@H](C)Nc1nc(C)nc2c(-c3ccc(OC)nc3C)c(C)nn12 [PEXACERFONT]
Activity (Canis familiaris [1]): -23.6% | Activity (Canis familiaris [2]): -2.3% | Time (Rattus norvegicus [3]): 157 s | Activity (Rattus norvegicus [4]): 32.1 mg/dL | Activity (Canis familiaris [5]): -6% | Activity (Rattus norvegicus [6]): 5639 cm | AUC(0-inf) [7]: 11.9 µM·h | half-life [8]: 10.7 h | Cmax [9]: 301 nM | Activity (Rattus norvegicus [10]): 80 mmol/L | Activity [11]: 90% | Activity (Rattus norvegicus [12]): 4.4 mg/dL | Activity (Rattus norvegicus [13]): 85% | Cmax [14]: 1260 nM | Activity (Canis familiaris [15]): 4% | clearance [16]: 2 mL/min/kg | Activity (Rattus norvegicus [17]): 59% | bioavailability [18]: 49% | Activity (Rattus norvegicus [19]): Active | Activity (Rattus norvegicus [20]): 7.74 | Activity (Canis familiaris [21]): -10.7% | Activity (Canis familiaris [22]): 15.3% | Activity (Canis familiaris [23]): 33.8% | Activity (Rattus norvegicus [24]): 166 mg/dL | Activity (Rattus norvegicus [25]): 4041 cm | concentration at 0.5 h [26]: 150 nM | logP [27]: 4.32 | Activity (Rattus norvegicus [28]): 3 mL/100 g
